Test results as given in ChEMBL document CHEMBL1811775, “Brominated arginine-derived alkaloids from the red sea sponge Suberea mollis” (J Nat Prod, 2011).
Values after ≈ are worked out from the molar mass of the structure shown. Active and inactive are the calls of the source. The rule behind the calls is not given here.

How the values were obtained:
Candida albicans [1] = assay: Antifungal activity against Candida albicans ATCC 2091 at 10 mg/mL after 24 hrs by agar diffusion method; type: functional; conditions: ATCC 2091, 24 h, read-out: IZ
Procedure, shortened: (§1)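 Reference drugs were tested in the same agar diffusion series at the stated loads: chloramphenicol 30 μg/disk, ciprofloxacin 5 μg/disk, erythromycin 15 μg/disk, and clotrimazole 10 mg/mL (100 μL). Plates were read at 37 C for 24 h, and inhibition zones were recorded in mm.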

Candida albicans [2] = assay: Antifungal activity against Candida albicans ATCC 2091 after 24 hrs by agar diffusion method; type: functional
Procedure, shortened: (§2)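 Agar cup diffusion against the listed ATCC strains. Each compound was dissolved at 1 mg/mL in DMF, and 100 μL was placed in each cup. Plates were incubated at 37 C for 24 h, and the inhibition zone diameters were measured in mm.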

Staphylococcus aureus [3] = assay: Antibacterial activity against Staphylococcus aureus ATCC 6538P after 24 hrs by agar diffusion method; type: functional; procedure, shortened: as §2
Staphylococcus aureus [4] = assay: Antibacterial activity against Staphylococcus aureus ATCC 6538P at 15 ug/disk after 24 hrs by agar diffusion method; type: functional; conditions: read-out: IZ; procedure, shortened: as §1
HeLa = assay: Cytotoxicity against human HeLa cells after 72 hrs by MTT assay; type: functional, cell-based
Procedure, shortened: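 HeLa cells were plated overnight at 37 C in 5% CO2. Samples were serially diluted 1:4 down the plate, with adriamycin and DMSO as controls. After 72 h, viability was read at 490 nm as MTS reduction to formazan. IC50 (μg/mL) was calculated from the dilution series.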

Escherichia coli = assay: Antibacterial activity against Escherichia coli ATCC 35218 after 24 hrs by agar diffusion method; type: functional; procedure, shortened: as §2
[5] = test system: Radical scavenging activity; assay: Antioxidant activity assessed as DPPH radical scavenging activity after 30 mins by TLC […] assay; type: functional
Procedure, shortened: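 TLC autographic DPPH assay. Samples at 1 mg/mL in MeOH were spotted at 6 μg each as 4 mm spots, with vitamin E as the positive control. The plate was sprayed with 0.2% (w/v) DPPH in MeOH, and scavenging spots were read 30 min after spraying.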

Pseudomonas aeruginosa [6] = assay: Antibacterial activity against Pseudomonas aeruginosa ATCC 9027 after 24 hrs by agar diffusion method; type: functional, organism-based; procedure, shortened: as §2
Klebsiella pneumoniae [7] = assay: Antibacterial activity against Klebsiella pneumoniae ATCC 10032 after 24 hrs by agar diffusion method; type: functional, organism-based; procedure, shortened: as §2
Pseudomonas aeruginosa [8] = assay: microbe, parasite or virus in culture; conditions: ATCC 9027, 24 h, read-out: IZ
Pseudomonas aeruginosa [9] = assay: Antibacterial activity against Pseudomonas aeruginosa ATCC 9027 at 30 ug/disk after 24 hrs by agar diffusion method; type: functional; conditions: ATCC 9027, 24 h, read-out: IZ
Procedure, shortened: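 Agar diffusion against P. aeruginosa ATCC 9027, using reference antibiotic disks at 30 μg/disk. Plates incubated at 37 C for 24 h, and the inhibition zone diameter read in mm.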

Klebsiella pneumoniae [10] = assay: Antibacterial activity against Klebsiella pneumoniae ATCC 10032 at 30 ug/disk after 24 hrs by agar diffusion method; type: functional; conditions: ATCC 10032, 24 h, read-out: IZ; procedure, shortened: as §1
Staphylococcus aureus [11] = assay: Antibacterial activity against Staphylococcus aureus ATCC 6538P at 30 ug/disk after 24 hrs by agar diffusion method; type: functional; conditions: read-out: IZ; procedure, shortened: as §1

`Clc1ccccc1C(c1ccccc1)(c1ccccc1)n1ccnc1` [CLOTRIMAZOLE] was tested, and the zone of inhibition at 10000 µg/mL (Candida albicans [1]) was 28 mm.
For `COC1=C(Br)[C@H](O)[C@@]2(C=C1Br)CC(C(=O)NCCCCNC(=N)N)=NO2` [PUREALDIN L], the Activity (Candida albicans [2]) was “inactive” and the “inhibition zone (IZ)” value (Staphylococcus aureus [3]) was 5 mm.
For `CC[C@H]1OC(=O)[C@H](C)[C@@H](O[C@H]2C[C@@](C)(OC)[C@@H](O)[C@H](C)O2)[C@H](C)[C@@H](O[C@@H]2O[C@H](C)C[C@H](N(C)C)[C@H]2O)[C@](C)(O)C[C@@H](C)C(=O)[C@H](C)[C@@H](O)[C@]1(C)O` [ERYTHROMYCIN], the zone of inhibition at 15 µg/disc (Staphylococcus aureus [4]) was 8 mm.
`NC(=O)CC1(O)C=C(Cl)C(=O)C(Cl)=C1` [DICHLOROVERONGIAQUINOL] was tested, and the IC50 (HeLa) was 13 µg/mL (≈ 55.1 µM), the “inhibition zone (IZ)” value (Escherichia coli) was 15 mm and the Activity (Candida albicans [2]) was “inactive”.
With `COc1ccc(O)c(CC(N)=O)c1Br` [SUBEREAPHENOL] the IC50 (HeLa) was 19 µg/mL (≈ 73.1 µM), the “inhibition zone (IZ)” value (Escherichia coli) was 18 mm and the Activity [5] was “Active”. For the same compound, the “inhibition zone (IZ)” value (Candida albicans [2]) was 20 mm and the “inhibition zone (IZ)” value (Staphylococcus aureus [3]) was 10 mm.
In the case of `COc1ccc(/C=C/C(=O)N[C@H](CCCNC(=N)N)C(=O)O)cc1Br`, the Activity (Escherichia coli) is reported as “inactive”, the Activity (Pseudomonas aeruginosa [6]) is reported as “inactive” and the Activity (Candida albicans [2]) is reported as “inactive”. For the same compound, the Activity (Klebsiella pneumoniae [7]) was “inactive” and the Activity (Staphylococcus aureus [3]) was “inactive”.
`O=C(O)c1cn(C2CC2)c2cc(N3CCNCC3)c(F)cc2c1=O` [CIPROFLOXACIN] showed a zone of inhibition at 5 µg/disc (Pseudomonas aeruginosa [8]) of 8 mm.
For `COC1=C(Br)[C@H](O)[C@@]2(C=C1Br)CC(C(=O)NCCCCNC(=O)C1=NO[C@]3(C=C(Br)C(OC)=C(Br)[C@@H]3O)C1)=NO2` [AEROTHIONIN], the Activity (Candida albicans [2]) was “inactive” and the “inhibition zone (IZ)” value (Staphylococcus aureus [3]) was 5 mm.
In the case of `COc1c(Br)cc(/C=C/C(=O)N[C@H](CCCNC(=N)N)C(=O)O)cc1Br`, the Activity (Escherichia coli) is reported as “inactive”, the Activity (Pseudomonas aeruginosa [6]) is reported as “inactive” and the Activity (Candida albicans [2]) is reported as “inactive”. For the same compound, the Activity (Klebsiella pneumoniae [7]) was “inactive” and the Activity (Staphylococcus aureus [3]) was “inactive”.
`O=C(N[C@H](CO)[C@H](O)c1ccc([N+](=O)[O-])cc1)C(Cl)Cl` [CHLORAMPHENICOL] gave a zone of inhibition at 30 µg/disc (Pseudomonas aeruginosa [9]) of 7 mm, a zone of inhibition at 30 µg/disc (Klebsiella pneumoniae [10]) of 10 mm and a zone of inhibition at 30 µg/disc (Staphylococcus aureus [11]) of 9 mm.
